Measurements: ChEMBL document CHEMBL3244020, “Trichloroacetamidines, a new class of positive inotropic agents” (J Med Chem, 1978)
Activity calls are given as the source filed them. No cut-off for these calls is given here.

What was measured:
[1] = system: Canis familiaris; assay: Positive inotropic activity in Beagle dog assessed as increase in left ventricular pressure at 1.25 mg/kg, iv; type: functional, organism-based; set-up: dose 1.25 mg/kg; details: Canis lupus familiaris, Heart left ventricle
[2] = system: Canis familiaris; assay: Toxicity in Beagle dog assessed as increase in heart rate at 1.25 to 5 mg/kg, iv measured within 2 mins; type: organism-based, Canis lupus familiaris; set-up: dose 1.25-5 mg/kg, route intravenous; details: in vivo
[3] = Positive inotropic activity in cat heart papillary muscle assessed as increase in contractile force at 10 ug/mL measured for 5 to 30 mins; type: functional, Felis catus, Muscle tissue
Method in brief: (§1)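 Right-ventricular cat papillary muscles in Krebs–Henseleit at 37 °C, field-stimulated at 1/s (4–10 ms, 6–10 V). Muscles equilibrated about 90 min, until force fell to 25–30% of original. Compound added and force recorded at 5, 10, 20 and 30 min, followed by ouabain 0.5 μg/mL. Positives were retested on three more preparations at ≥3 concentrations. Scored as mg increase in contractile force.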

[4] = system: Canis familiaris; assay: Toxicity in Beagle dog assessed as effect on mean arterial pressure at 1.25 mg/kg, iv; type: organism-based, Canis lupus familiaris, Artery; set-up: dose 1.25 mg/kg, route intravenous; details: in vivo
[5] = system: Canis familiaris; assay: Positive inotropic activity in Beagle dog assessed as increase in left ventricular contractile force at 1.25 mg/kg, iv measured after 1 hr; type: functional, organism-based; set-up: dose 1.25 mg/kg; details: Canis lupus familiaris, Heart left ventricle
[6] = system: Canis familiaris; assay: Positive inotropic activity in Beagle dog assessed as increase in left ventricular contractile force at 1.25 mg/kg, iv measured within 5 mins (reference value: 76 g); type: functional, Canis lupus familiaris, Heart left ventricle
[7] = organism: Felis catus; assay: Positive inotropic activity in heart papillary muscle isolated from reserpine-treated cat assessed as increase in contractile force at 10 ug/mL measured for 5 to 30 mins; type: functional, tissue-based; details: Muscle tissue
Method in brief: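 Cats pretreated with reserpine 0.5 mg/kg ip before papillary muscle isolation. Right-ventricular muscles kept in Krebs–Henseleit at 37 °C, stimulated at 1/s, and force recorded at 5–30 min after compound addition.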

[8] = Positive inotropic activity in cat heart papillary muscle assessed as increase in contractile force at 2.5 ug/mL measured for 5 to 30 mins; type: functional, Felis catus, Muscle tissue; method in brief: as §1
[9] = Positive inotropic activity in cat heart papillary muscle assessed as concentration required to increase contractile force by 500 mg measured for 5 to 30 mins; type: functional, Felis catus, Muscle tissue; method in brief: as §1
[10] = system: Canis familiaris; assay: Positive inotropic activity in Beagle dog assessed as increase in left ventricular contractile force at 5 mg/kg, iv; type: functional, organism-based; set-up: dose 5 mg/kg; details: Canis lupus familiaris, Heart left ventricle
[11] = organism: Felis catus; assay: Positive inotropic activity in cat heart papillary muscle assessed as increase in contractile force at 1.7 ug/mL measured up to 45 mins; type: functional, tissue-based; details: Muscle tissue
Method in brief: (§2)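 Electrically paced (1/s) right-ventricular cat papillary muscles in Krebs–Henseleit solution at 37 °C. Compound added after force declined to 25–30% of original following about 90 min equilibration. Contractile force followed over time to peak and to end of action. Values are the average of four experiments.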

[12] = organism: Felis catus; assay: Positive inotropic activity in cat heart papillary muscle assessed as increase in contractile force up to 10 ug/mL measured for 5 to 30 mins in presence of beta-adrenergic inhibitor sotalol; type: functional, tissue-based
Method in brief: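 Cat right-ventricular papillary muscle in Krebs–Henseleit at 37 °C, electrically driven at 1/s. Force recorded 5–30 min after compound, in the presence of the β-blocker sotalol at 10 μg/mL. Scored as mg increase in contractile force.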

[13] = Inhibition of calf heart Na+-K+ dependent ATPase after 10 to 20 mins; set-up: species or system Bos taurus; details: read-out: I50
Method in brief: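 Partially purified membrane ATPase from calf heart or guinea pig renal cortex. Reaction started by final addition of enzyme. Incubated at 37 °C under air, with aliquots taken at 10 and 20 min. Liberated phosphate measured by the Lowry–Lopez method. I50 came from log inhibitor vs percent inhibition lines, at least three points. This was done only where acute inhibition was >50% at 1 × 10⁻³ M.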

[14] = Positive inotropic activity in cat heart papillary muscle assessed as increase in contractile force at 1.7 ug/mL measured for 10 mins (reference value: 855 mg); type: functional, Felis catus, Muscle tissue; method in brief: as §2
[15] = Inhibition of calf heart Na+-K+ dependent ATPase preincubated for 30 mins measured after 10 to 20 mins; set-up: species or system Bos taurus; details: read-out: I50
Method in brief: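 Partially purified membrane ATPase from calf heart or guinea pig renal cortex. Inhibitor plus enzyme were preincubated 30 min at 10× final concentrations, then added to the otherwise complete assay system. Incubated at 37 °C under air, with aliquots taken at 10 and 20 min. Liberated phosphate measured by the Lowry–Lopez method. I50 came from log inhibitor vs percent inhibition lines, at least three points.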

[16] = Dissociation constant, pKa of the compound; type: physicochemical
Method in brief: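 pKa determined in water or in 30% EtOH–70% H2O, depending on compound.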

[17] = system: Canis familiaris; assay: Toxicity in Beagle dog assessed as reduction in mean arterial pressure at 5 mg/kg, iv; type: organism-based, Canis lupus familiaris, Artery; set-up: dose 5 mg/kg, route intravenous; details: in vivo
[18] = Positive inotropic activity in cat heart papillary muscle assessed as increase in contractile force at 0.156 ug/mL measured for 5 to 30 mins; type: functional, Felis catus, Muscle tissue
Method in brief: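 Right-ventricular cat papillary muscles in Krebs–Henseleit solution at 37 °C, paced at 1/s (4–10 ms, 6–10 V square waves). Equilibrated about 90 min; compound added once force had fallen to 25–30% of original (1.5–2 h). Force recorded 5, 10, 20 and 30 min after addition, then ouabain 0.5 μg/mL added. Increase over 20% scored positive. Actives retested on three further preparations at ≥3 concentrations.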

[19] = system: Canis familiaris; assay: Positive inotropic activity in Beagle dog assessed as increase in left ventricular dp/dt maximum at 1.25 mg/kg, iv; type: functional, organism-based; set-up: dose 1.25 mg/kg; details: Canis lupus familiaris, Heart left ventricle

With `N=C(NCc1c[nH]c2ccccc12)C(Cl)(Cl)Cl` the Activity [1] was “Active”, the Activity [2] was “Toxic” and the Activity [3] was greater than 600 mg. For the same molecule, the Activity [4] was “Non-toxic”, the Activity [5] was “Active” and the Activity [6] was 125 g. The Activity [7] was “Active”, the Activity [8] was 201 mg and the Activity [9] was 1.27 µg/mL. For the same molecule, the Activity [10] was “Active”, the Activity [11] was “Active” and the Activity [12] was “Active”. It also gave an IC50 [13] of 45 µM, an Activity [14] of 1375 mg and an IC50 [15] of 20 µM. The pKa [16] was 6, the Activity [17] was “Toxic” and the Activity [18] was 201 mg. The Activity [19] was “Active”.
